hERG rescue: shields human hERG channel from block by proarrhythmic agents. CHO-hERG, FluxOR thallium flux, dofetilide IC70 present. hit rate 0.51% among 310,000. activation (rescue from dofetilide block), less the hit threshold, % at 10 µM. Q12809. AID 1511;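 active = activation above the mean of controls blocked by dofetilide plus 5 SD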;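 also: thallium influx through hERG after potassium depolarization seen as dye fluorescence rise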
KCNK9 inh: human KCNK9 channel inhibition | HEK293 KCNK9, FluxOR thallium flux fluorescence; hits give low values | AID 488922 | B-score at 10 µM | Q9NPC2 | hit rate 1.2% among 310,000;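 active = ratio B-score over 3 SD below the library mean, with starting fluorescence within 5 SD of its mean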;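 also: negative B-score means less thallium flux so channel inhibition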
Target sequence (Q9NPC2 whole entry, looked up): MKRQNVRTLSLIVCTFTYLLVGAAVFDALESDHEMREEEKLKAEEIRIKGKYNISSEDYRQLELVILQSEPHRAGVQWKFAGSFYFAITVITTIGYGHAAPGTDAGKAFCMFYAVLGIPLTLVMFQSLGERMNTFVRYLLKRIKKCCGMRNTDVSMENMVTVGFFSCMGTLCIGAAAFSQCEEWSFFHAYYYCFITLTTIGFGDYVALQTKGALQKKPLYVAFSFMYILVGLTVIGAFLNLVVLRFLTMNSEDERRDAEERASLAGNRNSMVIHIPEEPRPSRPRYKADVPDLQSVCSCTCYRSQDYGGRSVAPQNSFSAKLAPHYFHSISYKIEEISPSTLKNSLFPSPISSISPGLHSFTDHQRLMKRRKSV
KCNK3 inh: human KCNK3 channel inhibition, primary screen; O14649; CHO-KCNK3 thallium flux, FluxOR fluorescence; hits give low values; B-score at 10 µM; hit rate 0.84% among 340,000;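 active = B-score under library mean minus 4 SD, starting fluorescence ratio at most library mean plus 5 SD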;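 also: more negative B-score means stronger inhibition of thallium flux through KCNK3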
Target sequence (O14649 whole entry, looked up): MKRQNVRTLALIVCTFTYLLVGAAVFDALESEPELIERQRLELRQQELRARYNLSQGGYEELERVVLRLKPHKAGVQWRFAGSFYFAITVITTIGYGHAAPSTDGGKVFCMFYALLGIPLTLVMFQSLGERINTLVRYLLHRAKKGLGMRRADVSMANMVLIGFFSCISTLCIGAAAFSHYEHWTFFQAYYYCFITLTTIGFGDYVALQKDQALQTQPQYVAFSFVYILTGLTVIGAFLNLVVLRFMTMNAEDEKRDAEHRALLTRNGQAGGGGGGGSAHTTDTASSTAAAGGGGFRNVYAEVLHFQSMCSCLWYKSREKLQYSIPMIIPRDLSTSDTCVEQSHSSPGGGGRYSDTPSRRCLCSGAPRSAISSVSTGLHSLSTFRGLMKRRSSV
Cl transport mod: KCC2 (human) Cl- transport modulation. B-score of Tl+ flux slope (higher = more flux/activation; lower = inhibition) at 10 µM. hit rate 2.2% among 190,000. KCC2 cells, thallium flux FluoZin-2 fluorescence. Q9H2X9;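 active = thallium flux slope and its plate-corrected score both differing from the plate sample mean at a set confidence after two filtering rounds, in either direction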;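 also: slope of fluorescence scaled to starting intensity during 10 to 20 s after thallium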
KCNQ1 pot: potentiators or activators of human KCNQ1 potassium channel | P51787 | AID 2648 | hit rate 0.35% among 310,000 | CHO-K1 KCNQ1, thallium flux FluxOR fluorescence; hits give high values | B-score at 10 µM;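 active = fluorescence ratio B-score, a plate-corrected score, at least three library SD, with initial intensity B-score within 5 SD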
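assay system = KCNQ1-transfected CHO-K1 cells | medium = assay buffer with matched DMSO | probe or stimulus = depolarizing K+/Tl+ stimulus, K2SO4 and Tl2SO4 each 12.5 mM in 5x stock | dosing = single dose | incubation = dye 90 min, compound 20 min, room temperature | detection = kinetic FluxOR fluorescence, 10 s baseline plus 110 s post-stimulus | evaluation = ratio B score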
KCNQ1 inh: inhibitors of human KCNQ1 potassium channel; CHO-K1 KCNQ1, FluxOR thallium flux fluorescence; hits give high values; B-score at 10 µM; hit rate 1.3% among 310,000;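 active = compounds whose thallium flux B-score, printed positive for inhibition, exceeds three library SD while starting fluorescence stays within three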;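 also: channel opened by potassium depolarization with thallium stimulus after 20 min compound exposure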
KCC2 secondary: confirmation of human KCC2 transport modulators. shares compounds with Cl transport mod. HEK293-KCC2, thallium flux, FluoZin2 fluorescence; hits give high values. normalised thallium flux (F/F0 slope) at 10 µM. hit rate 15% among 3,700;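 active = thallium flux slope above the same plate's solvent-only control mean plus 3 SD; inconclusive = the two replicate wells disagree; inactive = no significant difference from solvent-only control wells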
KCC2 bumet counter: thallium flux despite bumetanide block in KCC2 cells, secondary assay 3 | shares compounds with Cl transport mod | HEK293-KCC2 + bumetanide/ouabain, thallium flux FluoZin2; hits give high values | normalized thallium flux at 10 µM | hit rate 49% among 3,700;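 active = thallium entry rate above the same plate's blocked-transporter control wells by more than 3 SD; inconclusive = the two repeat wells disagree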;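 also: raw slope of fluorescence over initial fluorescence between 10 and 20 s after thallium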
KCC2 secondary2: KCC2 (human) modulation, second secondary assay. HEK293-KCC2, thallium flux FluoZin2 fluorescence; actives lie on both sides; F/F0 rise rate, 10–20 s post-thallium. normalized thallium flux at 10 µM. hit rate 23% among 3,700. shares compounds with Cl transport mod. AID 1715;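 active = thallium flux slope more than 3 SD above or below the plate's solvent-only control mean, mostly below; inconclusive = the two repeat wells disagreed; inactive = no significant shift from solvent-only controls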
HEK293 Tl flux: counter-screen for KCC2 modulators: effect in parental HEK293 cells; AID 1716; hit rate 46% among 3,700; thallium flux rate (normalised fluorescence) at 10 µM; thallium flux FluoZin2, ouabain; baseline-ratio fluorescence slope, 10–20 s after thallium; shares compounds with Cl transport mod;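 active = thallium flux rate significantly above the same plate's solvent-only control wells, beyond their mean plus 3 SD; inconclusive = the two replicate wells gave conflicting results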
KCC2 retest ouab: confirmation of human KCC2 modulators with ouabain; AID 1717; HEK293-KCC2, thallium flux FluoZin2 fluorescence; bidirectional: low = inhibitor, high = activator; shares compounds with Cl transport mod; raw Tl+ flux slope (below DMSO = inhibition, above = activation) at 10 µM; hit rate 48% among 3,700;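 active = thallium flux slope beyond 3 SD from same-plate DMSO control mean in most replicates, usually higher, sometimes lower; inconclusive = repeat tests gave conflicting results; inactive = no significant difference from controls in most replicates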;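 also: slope of initial-normalized fluorescence between seconds 10 and 20 after thallium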
HEK counter2: counter-screen for KCC2 modulators: effect in parental HEK293 cells; thallium flux slope at 10 µM; hit rate 33% among 3,700; shares compounds with Cl transport mod; AID 1718; thallium flux FluoZin-2 fluorescence slope;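 active = thallium flux slope above the same plate's solvent-control mean plus 3 SD in both duplicate wells; inconclusive = duplicate wells that disagreed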;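 also: run without ouabain in cells lacking the KCC2 cotransporter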
A number is an active result. This is a sample that favours compounds with a hit; in the whole collection about 4.1% have one here.

What do the screens show for `COc1cc(NC(=O)Cn2ncc(Cl)c(Cl)c2=O)c(C)cc1[N+](=O)[O-]`?
hERG rescue: inactive; KCNK9 inh: inactive; KCNK3 inh: inactive; Cl transport mod: -5.1; KCNQ1 pot: inactive; KCNQ1 inh: inactive; KCC2 secondary: inactive; KCC2 bumet counter: inactive; KCC2 secondary2: inactive; HEK293 Tl flux: 0.0059; KCC2 retest ouab: 0.017; HEK counter2: inactive

Results for S=C(NCc1ccco1)Nc1ccc(Br)cc1Cl ?
hERG rescue: inactive; KCNK9 inh: inactive; KCNK3 inh: inactive; Cl transport mod: 4; KCNQ1 pot: inactive; KCNQ1 inh: inactive; KCC2 secondary: inactive; KCC2 bumet counter: 0.011; KCC2 secondary2: inactive; HEK293 Tl flux: 0.0093; KCC2 retest ouab: inactive; HEK counter2: inconclusive

What do the screens show for `COc1ccc(/C(C)=N/NC(=S)Nc2cc(C)ccc2C)cc1`?
hERG rescue: inactive; KCNK9 inh: inactive; KCNK3 inh: inactive; Cl transport mod: 25; KCNQ1 pot: inactive; KCNQ1 inh: inactive; KCC2 secondary: inactive; KCC2 bumet counter: 0.048; KCC2 secondary2: 0.046; HEK293 Tl flux: 0.036; KCC2 retest ouab: 0.041; HEK counter2: 0.038

How did Cc1cccc(C=Nc2ccccc2C(N)=O)c1 do in these assays?
hERG rescue: inactive; KCNK9 inh: inactive; KCNK3 inh: inactive; Cl transport mod: -4.7; KCNQ1 pot: inactive; KCNQ1 inh: inactive; KCC2 secondary: inactive; KCC2 bumet counter: inactive; KCC2 secondary2: inactive; HEK293 Tl flux: inactive; KCC2 retest ouab: inactive; HEK counter2: inactive

Results for CC(=O)Nc1ccc(OCC(O)CNC2CCCC2)cc1 (configuration not stated) ?
hERG rescue: inactive; KCNK9 inh: inactive; KCNK3 inh: inactive; KCNQ1 pot: inactive; KCNQ1 inh: inactive; KCC2 secondary: inactive; KCC2 bumet counter: inconclusive; KCC2 secondary2: inactive; HEK293 Tl flux: inconclusive; KCC2 retest ouab: inactive; HEK counter2: inactive

Results for CC(C)(C)n1nnnc1C(c1cccnc1)N1CCN(c2ccccc2)CC1 (configuration not stated) ?
hERG rescue: inactive; KCNK9 inh: inactive; KCNK3 inh: inactive; Cl transport mod: inactive; KCNQ1 pot: inactive; KCNQ1 inh: inactive

Results for CN1CCN(C(=O)c2ccc(Cl)c(S(=O)(=O)N3CCCCCC3)c2)CC1 ?
hERG rescue: inactive; KCNK9 inh: inactive; KCNK3 inh: inactive; Cl transport mod: inactive; KCNQ1 pot: inactive; KCNQ1 inh: inactive

How did O=C(COC(=O)COc1ccccc1)Nc1ccc(Br)cc1Br do in these assays?
KCNK3 inh: inactive

What do the screens show for `Cc1ccc(OCC(=O)NNC(=O)CSc2ncnc3sc(C)c(C)c23)cc1`?
hERG rescue: inactive; KCNK9 inh: inactive; KCNK3 inh: inactive; Cl transport mod: 13; KCNQ1 pot: inactive; KCNQ1 inh: inactive; KCC2 secondary: inactive; KCC2 bumet counter: 0.016; KCC2 secondary2: inactive; HEK293 Tl flux: 0.02; KCC2 retest ouab: 0.029; HEK counter2: 0.013

What do the screens show for `Cc1[nH]c(=O)c(C#N)c(C)c1CCC(=O)NCc1cccc(C(F)(F)F)c1`?
hERG rescue: inactive; KCNK9 inh: inactive; KCNK3 inh: inactive; KCNQ1 pot: inactive; KCNQ1 inh: inactive

How did O=C(Cn1nnc2c(cnn2-c2ccc(F)cc2)c1=O)Nc1ccccc1C(F)(F)F do in these assays?
hERG rescue: inactive; KCNK9 inh: inactive; KCNK3 inh: inactive; Cl transport mod: -3.9; KCNQ1 pot: inactive; KCNQ1 inh: inactive; KCC2 secondary: inactive; KCC2 bumet counter: inconclusive; KCC2 secondary2: inactive; HEK293 Tl flux: inactive; KCC2 retest ouab: 0.017; HEK counter2: inactive

Results for O=c1[nH]c2cc3c(cc2cc1CN(CCc1ccccc1)C(=S)NCCCN1CCOCC1)OCCO3 ?
KCNK3 inh: inactive

What do the screens show for `Cc1nc(NC(=O)c2ccco2)sc1C(=O)Nc1ccc(Br)cc1`?
hERG rescue: inactive; KCNK9 inh: inactive; KCNK3 inh: inactive; Cl transport mod: -5.26; KCNQ1 pot: inactive; KCNQ1 inh: inactive; KCC2 secondary: inactive; KCC2 bumet counter: inactive; KCC2 secondary2: inconclusive; HEK293 Tl flux: inactive; KCC2 retest ouab: inactive; HEK counter2: inactive

Results for CCN(CC)CCn1c2c(c(SCC(=O)Nc3ccc(F)c(F)c3)nc1=O)CCC2 ?
hERG rescue: inactive; KCNK9 inh: inactive; KCNK3 inh: inactive; KCNQ1 pot: inactive; KCNQ1 inh: inactive

What do the screens show for `Cc1ccc(C(=O)N2CCc3ccccc32)o1`?
hERG rescue: inactive; KCNK9 inh: inactive; KCNK3 inh: inactive; Cl transport mod: inactive; KCNQ1 pot: inactive; KCNQ1 inh: inactive

What do the screens show for `O=C(NCC(=O)N1CCOCC1)c1ccc(Cl)c(Cl)c1`?
KCNK3 inh: inactive

Results for CC(=O)Oc1ccc2c(=O)c(/C=N/c3cc(=O)[nH]c(=S)[nH]3)coc2c1 ?
hERG rescue: inactive; KCNK9 inh: inactive; KCNK3 inh: inactive; Cl transport mod: inactive; KCNQ1 pot: inactive; KCNQ1 inh: inactive

How did N#Cc1ccc(C(=O)N2CCC3CC2c2cc(-c4ccc(F)cc4)ccc23)cc1 (configuration not stated) do in these assays?
KCNK3 inh: inactive

What do the screens show for `CN(CC(=O)N1CC=C(c2ccccc2)CC1)S(=O)(=O)c1ccc2c(c1)c(=O)n(C)c(=O)n2C`?
hERG rescue: inactive; KCNK9 inh: inactive; KCNK3 inh: inactive; Cl transport mod: -3.9; KCNQ1 pot: inactive; KCNQ1 inh: inactive; KCC2 secondary: inactive; KCC2 bumet counter: inconclusive; KCC2 secondary2: inactive; HEK293 Tl flux: inactive; KCC2 retest ouab: inactive; HEK counter2: inactive

Results for CCCC(=O)NC(c1ccc(OC)cc1)c1c(O)ccc2ccccc12 (configuration not stated) ?
hERG rescue: inactive; KCNK9 inh: inactive; KCNK3 inh: inactive; KCNQ1 pot: inactive; KCNQ1 inh: inactive

Compound activity as filed in PubChem BioAssay.
